Measurements pooled from the literature.
Compare with care: the assays were run in different laboratories.
Technique: competition with immobilised ligand
JAK3 JH1: Tyrosine-protein kinase JAK3, JH1 (JAK3, Homo sapiens, UniProt P52333)
JAK3: Tyrosine-protein kinase JAK3 (JAK3, Homo sapiens, UniProt P52333)

For `O=C(Nc1cccnn1)N1CCC(=Cc2cccc(Oc3ccc(C(F)(F)F)cn3)c2)CC1`, the remaining binding was 100% (JAK3 JH1; cell-free assay; 1 µM).
With `CCN1CCN(Cc2ccc(C(=O)Nc3ccc(C)c(Oc4ccc5c(c4)CC(=O)N5)c3)cc2C(F)(F)F)CC1` the remaining binding was 97% (JAK3 JH1; binding; 1 µM).
The remaining binding of `COc1ccc2cc(OCC3(C(=O)O)CN(C(=O)c4ccc(F)cc4)C3)ccc2c1` is reported as 100% (JAK3 JH1; cell-free assay; 1 µM).
The remaining binding of `CN(C)c1nccc(-c2cnc3ncccn23)n1` is reported as 93% (JAK3 JH1; cell-free assay; 1 µM).
The remaining binding of `C[C@@]1(Cc2ccc(C#N)cc2)C(=O)N(c2cc(Cl)cc(Cl)c2)c2ncc(C(=O)NC3(c4nc(C5CCC5)no4)CC3)n21` is reported as 100% (JAK3 JH1; cell-free assay; 1 µM).
For `O=C(NCCCN1CCOCC1)c1ccc(Nc2ncc(Cl)c(-c3ccc(Cl)s3)n2)cc1`, the remaining binding was 0.8% (JAK3 JH1; binding; 1 µM).
For `C[C@@H]1CN(c2ccc3ncc(-c4ccc5[nH]nc(C6CC6)c5c4)n3n2)C[C@H](C)O1`, the remaining binding was 11% (JAK3; binding; 0.5 µM).
`COC(=O)Nc1nc2ccc(C(=O)c3ccccc3)cc2[nH]1` has a remaining binding of 29% (JAK3; cell-free assay; 10 µM).
`F[C@@H]1CCN(c2nccc(-c3cnn4ncccc34)n2)C1` has a remaining binding of 100% (JAK3 JH1; cell-free assay; 1 µM).
With `NS(=O)(=O)c1cc(NC(=O)C2(c3ccccc3Cl)CC2)ccc1Oc1cccc(Cl)c1` the remaining binding was 64% (JAK3 JH1; cell-free assay; 1 µM).
`CC(C)(C)c1ccc(-c2nc(CBr)nn2-c2cccc(O)c2)cc1` gave a remaining binding of 65% (JAK3; cell-free assay; 10 µM).
The remaining binding of `CC(=O)N1CCC(c2ccc(C(=O)NC(=N)N)cc2C(F)(F)F)CC1` is reported as 100% (JAK3 JH1; cell-free assay; 1 µM).
With `C[C@@H](c1ccc(-n2cnc3c(N)ncnc32)cc1)N1CCc2nn(C)c(Cc3ccccc3)c2C1=O` the remaining binding was 96% (JAK3 JH1; binding; 0.1 µM).
The remaining binding of `COc1cnc(Nc2cccc(S(N)(=O)=O)c2)nc1N1CCN(c2ccccc2)CC1` is reported as 42% (JAK3 JH1; binding; 1 µM).
`CN(C)c1nccc(-c2cnn3ncccc23)n1` has a remaining binding of 0% (JAK3 JH1; cell-free assay; 1 µM).
With `O=C(NCCCN1CCOCC1)c1ccc(Nc2nccc(-c3cc4ccccc4s3)n2)cc1` the remaining binding was 6.4% (JAK3 JH1; binding; 1 µM).
For `Nc1ncc2c(n1)-c1c([nH]c3ccc(C#CC4CC4)cc13)CCCC2`, the remaining binding was 80% (JAK3 JH1; binding; 1 µM).
With `CN(CCCC(F)(F)F)c1nccc(-c2cnn3ncccc23)n1` the remaining binding was 71% (JAK3 JH1; cell-free assay; 1 µM).
`COc1cnc(Nc2cccc(S(N)(=O)=O)c2)nc1N1CCN(c2ccccc2)C(=O)C1` gave a remaining binding of 16% (JAK3 JH1; binding; 1 µM).
The remaining binding of `O=C(NCc1ncc(C(F)(F)F)cc1Cl)c1ccc2c(c1)C1(CCS(=O)(=O)CC1)[C@H](C1CC1)N2S(=O)(=O)c1ccc(F)cc1` is reported as 79% (JAK3 JH1; cell-free assay; 1 µM).
For `Cc1cnc(Nc2ccc(C(=O)N3CCC(N4CCCC4)CC3)cc2)nc1-c1cc2ccccc2s1`, the remaining binding was 0% (JAK3 JH1; binding; 1 µM).
`O=C(Nc1c[nH]nc1C(=O)NC1CCNCC1)c1cc(F)cc(F)c1` gave a remaining binding of 100% (JAK3 JH1; binding; 1 µM).
